What was measured:
Type in all cases: functional, organism-based
Mus musculus [1] = species on record: Mus musculus; test: Tested for Color of the Final Reaction Product ofTPP-I Histochemical Staining with compound in the presence of p-anisaldehyde in mouse kidney cell preparations; yellow-green color was observed
How it was run: (§1)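 Mice were given an anesthetic overdose, then perfused transcardially with 0.9% saline followed by 2% paraformaldehyde in 0.2 M phosphate buffer. Tissues were postfixed 2 h, cryoprotected in 25% sucrose and frozen. Cryostat sections (10 µm) were embedded in 0.5% celloidin and incubated at 37 °C for 4 h in 0.1 M acetate pH 4.5 with 1 mM substrate plus 1 mg/mL of the listed aldehyde. Staining was scored by microscopy on ≥5 sections/animal from ≥3 animals.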

Mus musculus [2] = species on record: Mus musculus; test: Tested for Color of the Final Reaction Product ofTPP-I Histochemical Staining with compound in the presence of p-nitrobenzaldehyde in mouse kidney cell preparations; yellow-greencolor was observed; how it was run: as §1
Mus musculus [3] = species on record: Mus musculus; test: Tested for Intensity of the Final Reaction Product ofTPP-I Histochemical Staining with compound in the presence of benzaldehyde in mouse kidney cell preparations;; how it was run: as §1
Mus musculus [4] = species on record: Mus musculus; test: Tested for Intensity of the Final Reaction Product ofTPP-I Histochemical Staining with compound in the presence of p-nitrobenzaldehyde in mouse kidney cell preparations;; how it was run: as §1
Mus musculus [5] = species on record: Mus musculus; test: Tested for Color of the Final Reaction Product ofTPP-I Histochemical Staining with compound in the presence of benzaldehyde in mouse kidney cell preparations; yellow-green color was observed; how it was run: as §1
Mus musculus [6] = species on record: Mus musculus; test: Tested for Intensity of the Final Reaction Product ofTPP-I Histochemical Staining with compound in the presence of p-anisaldehyde in mouse kidney cell preparations;; how it was run: as §1
Mus musculus [7] = species on record: Mus musculus; test: Tested for Color of the Final Reaction Product ofTPP-I Histochemical Staining with compound in the presence of benzaldehyde in mouse kidney cell preparations; yellow-greenautofluorescent color was observed; how it was run: as §1
Mus musculus [8] = species on record: Mus musculus; test: Tested for Color of the Final Reaction Product ofTPP-I Histochemical Staining with compound in the presence of p-anisaldehyde in mouse kidney cell preparations; yellow-greenautofluorescent color was observed; how it was run: as §1
Mus musculus [9] = species on record: Mus musculus; test: Tested for Color of the Final Reaction Product ofTPP-I Histochemical Staining with compound in the presence of p-nitrobenzaldehyde in mouse kidney cell preparations; yellow-greenautofluorescent color was observed; how it was run: as §1
Mus musculus [10] = species on record: Mus musculus; test: Tested for Intensity of the Final Reaction Product ofTPP-I Histochemical Staining with compound in the presence of benzaldehyde in mouse kidney cell preparations; how it was run: as §1
Mus musculus [11] = species on record: Mus musculus; test: Tested for Intensity of the Final Reaction Product ofTPP-I Histochemical Staining with compound in the presence of p-nitrobenzaldehyde in mouse kidney cell preparations; how it was run: as §1
Mus musculus [12] = species on record: Mus musculus; test: Tested for Color of the Final Reaction Product ofTPP-I Histochemical Staining with compound in the presence of p-nitrobenzaldehyde in mouse kidney cell preparations; brown color was observed; how it was run: as §1
Mus musculus [13] = species on record: Mus musculus; test: Tested for Color of the Final Reaction Product ofTPP-I Histochemical Staining with compound in the presence of benzaldehyde in mouse kidney cell preparations; brown color was observed; how it was run: as §1

SMILES: CC(NC(=O)[C@H](C)N)C(=O)N[C@@H](Cc1ccccc1)C(=O)NNc1ccc2c(c1)C(=O)c1ccccc1C2=O (stereo partly specified)
- Activity (Mus musculus [1]): yellow-green color was observed
- Activity (Mus musculus [2]): yellow-green color was observed
- Activity (Mus musculus [3]): yellow-green color was observed
- Activity (Mus musculus [4]): yellow-green color was observed
- Activity (Mus musculus [5]): yellow-green color was observed
- Activity (Mus musculus [6]): yellow-green color was observed

SMILES: C[C@H](NC(=O)[C@@H]1CCCN1C(=O)CN)C(=O)n1nc2cccc3c2c1-c1cccc(Cl)c1C3=O
- Activity (Mus musculus [7]): yellow-greenautofluorescent color was observed
- Activity (Mus musculus [8]): yellow-greenautofluorescent color was observed
- Activity (Mus musculus [9]): yellow-greenautofluorescent color was observed
- Activity (Mus musculus [10]): yellow-greenautofluorescent color was observed
- Activity (Mus musculus [11]): yellow-greenautofluorescent color was observed
- Activity (Mus musculus [6]): yellow-greenautofluorescent color was observed

SMILES: NCC(=O)N1CCC[C@H]1C(=O)N[C@@H](CO)C(=O)NNc1cccc2c1C(=O)c1ccccc1C2=O
- Activity (Mus musculus [12]): brown color was observed
- Activity (Mus musculus [10]): brown color was observed
- Activity (Mus musculus [11]): brown color was observed
- Activity (Mus musculus [13]): brown color was observed
